An excerpt weighted towards active compounds, which were near 2.7% of everything screened.
Lipid droplet: inhibitors of hepatocyte lipid droplet formation, primary screen, imaging, high-throughput imaging, BODIPY stain; AML12 mouse hepatocytes, oleate lipid droplets; inhibition, % at 6.5 µM; actives 0.4% (n = 240,000); AID 1656, 2009;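 active = lipid droplet intensity inhibited by at least 50%, with more than 500 cells counted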
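Material – AML12 mouse liver cells · Also added – oleate loading, 100 µM · Compound dosing – 6.5 µM single-point dosing · Times – overnight treatment with compound plus oleate · Measured by – fluorescence imaging, 20x objective, two fields per well · Read-out – percent inhibition of filter-corrected integrated lipid droplet intensity per well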
MC4R antag cAMP: MC4R antagonists of cAMP signaling, primary screen, cell-based, TR-FRET, antagonist arm of biased-ligand search; actives 0.48% (n = 360,000); AID 540295, 2011; inhibition, % at 6.5 µM; Melanocortin receptor 4 (Homo sapiens), P32245; MC4R-expressing cells, MTII-stimulated cAMP, LANCE TR-FRET;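 active = inhibition above its plate's cutoff, the mean of tested wells on that plate plus 3 SD, cut at about 29% in these data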;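 note: 0% = Melanotan II alone and 100% = Melanotan II plus saturating MCL0020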
Target sequence (P32245 whole entry, looked up): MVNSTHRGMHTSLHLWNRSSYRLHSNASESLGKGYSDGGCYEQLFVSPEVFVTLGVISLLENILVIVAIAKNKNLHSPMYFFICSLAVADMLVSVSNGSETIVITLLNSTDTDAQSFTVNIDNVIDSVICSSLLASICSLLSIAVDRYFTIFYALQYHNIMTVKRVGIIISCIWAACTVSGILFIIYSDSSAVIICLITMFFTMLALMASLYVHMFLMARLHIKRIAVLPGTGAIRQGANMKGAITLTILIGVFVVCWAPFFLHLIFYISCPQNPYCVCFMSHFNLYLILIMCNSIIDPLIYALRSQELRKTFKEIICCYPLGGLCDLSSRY
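Test system: U2OS cells stably expressing human melanocortin 4 receptor (MC4R); also added: Melanotan II challenge; compound: 6.5 µM single dose; timing: 30-min compound preincubation, 1-h Melanotan II challenge, 1-h detection, room temperature; signal: Eu-cAMP/anti-cAMP TR-FRET, emission 671 nm; repeats: one well per compound, no replicates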
NTR1 ag: agonists of human NTR1, primary screen, imaging, U2OS cells, beta-arrestin-GFP, high content. Neurotensin receptor type 1 (Homo sapiens), P30989. NTR1-U2OS beta-arrestin-GFP spot imaging, agonist mode. activation, % at 20 µM. actives 0.17% (n = 330,000);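 active = activation at or above 40% of the spot to cytoplasm intensity ratio, with at least 20 cells analyzed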;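 note: 0% = DMSO without peptide and 100% = 100 nM NTR1 peptide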
m5-HT2A agonist: mouse Htr2a agonists via beta-arrestin recruitment, primary screen, cell-based, luminescence; CHO-K1 mHTR2A beta-arrestin complementation; percent of 30 µM serotonin response; actives 0.66% (n = 360,000); activation, % at 7.6 µM; AID 624169, 2012;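 active = activation above a run cutoff, the mean activation of all tested compounds plus 3 SD, cut at about 14% in these data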;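 note: 0% = plate median of compound wells and 100% = 30 µM serotonin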
PREPL inh: PREPL enzyme inhibitors, primary screen, biochemical, fluorescence polarization; actives 0.68% (n = 320,000); inhibition, % at 5.96 µM; recombinant PREPL, fluorescence polarization activity-based probe; AID 2751, 2010;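 note: 0% = enzyme with DMSO and 100% = wells lacking enzyme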
MC4R ag barr: MC4R agonists recruiting beta-arrestin, primary screen, cell-based, luminescence, agonist arm of biased-ligand search. Melanocortin receptor 4 (Homo sapiens), P32245. U2OS MC4R beta-arrestin complementation; percent of melanotan II response, DMSO zero. activation, % at 8.9 µM. actives 0.98% (n = 360,000). AID 540308, 2011;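 active = activation above a per-plate cutoff, the mean activation of sample wells on that plate plus 3 SD, cut at about 8% in these data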
PREPL confirm: human PREPL enzyme inhibitors, confirmation, biochemical, fluorescence polarization; shares compounds with PREPL inh; recombinant PREPL, fluorescence polarization activity probe; inhibition, % at 5.96 µM; actives 67% (n = 2,000); AID 2803, 2010;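 note: 0% = protein with DMSO and 100% = wells lacking protein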
Numbers without * were called inactive; . = no result given. Cut-off read from the data, not from the text of the source, unless noted: active = inhibition above about 43%; inactive = the rest.

SMILES	Lipid droplet	MC4R antag cAMP	NTR1 ag	m5-HT2A agonist	PREPL inh	MC4R ag barr	PREPL confirm
Cc1ccccc1OCc1ccc(C(=O)N2CCOCC2)o1	-13.2	11.3	0.1	-1.4	6.5	1.4	.
CC1CN(C(=O)COC(=O)c2ccccc2O)CC(C)O1 (configuration not stated)	0.7	-0.6	4.1	10.9	3.5	0.6	.
CC(=O)c1cn(-c2ccc(Cl)cc2)c(=O)n(Cc2ccc(Br)cc2)c1=O	-14.5	2.6	4.5	-1.2	-13.3	0.3	.
O=C(N/N=C/c1cn(CCOc2ccccc2)c2ccccc12)c1ccncc1	-1.9	1.3	3.4	-4.3	54.1*	0.7	42.8
O=C(COc1coc(CN2CCc3ccccc32)cc1=O)N1CCCCC1	.	1.0	2.0	7.8	44.5*	0.1	35.0
COc1ccc(-c2ccc(C#N)c(SCC(=O)OCc3ccccc3)n2)cc1OC	.	8.6	2.3	-1.4	57.5*	-0.9	15.6
CC(C)C[C@@H](C(=O)NC1CCN(Cc2ccccc2)CC1)N1C(=O)N2CCc3c([nH]c4ccccc34)[C@@]2(C)C1=O	.	6.0	3.3	-7.1	43.5*	-0.2	32.9
C=C(C)C1CC=C(C)/C(=N/NC(=O)CNc2ccc(OCC)cc2)C1 (configuration not stated)	.	4.3	1.6	-4.9	46.2*	4.8	9.6
C=C(C)COc1ccc(-c2[nH]ncc2Oc2ccc(OC)cc2)c(O)c1	-0.4	0.6	38.0	3.4	14.4	0.8	.
COc1ccc(C2=NN(C(=O)c3cccs3)C(c3ccccc3OC)C2)cc1OC (configuration not stated)	13.1	-6.0	5.9	5.5	1.6	-0.1	.
Clc1ccc2nc(-c3ccccn3)c(Nc3ccc4c(c3)OCO4)n2c1	6.2	-5.2	.	-0.4	67.0*	0.8	54.2*
O=C(C[C@H]1C/C=C\CC[C@@H](Cc2ccc(F)cc2)C(=O)OC[C@H]2CCCN2C1=O)N[C@H](CO)Cc1ccccc1	.	1.1	3.0	3.9	24.2	0.6	.
Cc1cc(C)nc(CCNC(=O)c2cc(COc3c(C)cccc3C)on2)n1	-4.0	-0.6	2.1	4.4	-0.6	-0.1	.
O=C(CCCOc1ccccc1)NN1C(=O)NC2(CCCCC2)C1=O	.	11.7	0.2	4.6	5.2	-2.2	.
C/C(=N\Nc1nc2ccccc2s1)c1cccs1	5.6	5.2	4.4	-6.1	44.9*	0.9	51.4*
COc1ccc(C(=O)CCc2ccccc2)cc1	.	12.2	0.2	4.4	-1.7	2.9	.
Cc1c(Cl)cccc1NC(=O)COC(=O)c1c2c(nc3ccccc13)CCN(Cc1ccccc1)C2	-13.0	-20.7	10.5	-1.5	50.5*	0.6	45.7*
Cc1cc2c(ncn2Cc2ccccc2)c([N+](=O)[O-])c1C	.	15.8	-3.2	0.4	2.4	0.0	.
COc1cccc(N=Nc2c(N)[nH]n3c(=O)c4c(nc23)CCCC4)c1	23.7	8.2	4.7	0.0	59.1*	-0.1	56.8*
